Source: ChEMBL document CHEMBL4219194, “Diversity-oriented synthesis of pyrazoles derivatives from flavones and isoflavones leads to the discovery of promising reversal agents of fluconazole resistance in Candida albicans” (2018)
≈ marks a conversion by molar mass, not a printed value.

Tests used:
Assay type in all cases: functional
Candida albicans [1] = assay: Antifungal activity against Candida albicans SC5314 after 48 hrs by broth microdilution method; settings: SC5314, 48 h
Outline: (§1)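 MIC80 read by broth microdilution, with fluconazole as the positive antifungal agent. Values are reported in µg/mL as means of three independent experiments. Strains: wild-type SC5314 and DSY654, which lacks the Cdr1 and Cdr2 efflux pumps.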

Candida albicans [2] = assay: Synergistic antifungal activity against fluconazole-resistant Candida albicans 28A after 48 hrs in presence of fluconazole by broth microdilution checkerboard method
Outline: (§2)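 Checkerboard dose-response matrix on strain 28A with gradients of fluconazole and the test compound in RPMI 1640, read after 48 h at 35 °C. MIC80 is taken alone and in combination, and FICI is calculated. Synergy is FICI ≤0.5, indifference >0.5-4, and antagonism >4.0.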

Candida albicans [3] = assay: Potentiation of fluconazole-induced antifungal activity against fluconazole-resistant Candida albicans 28A after 48 hrs by broth microdilution checkerboard method; outline: as §2
Candida albicans [4] = assay: Antifungal activity against fluconazole-resistant Candida albicans 28A after 48 hrs by broth microdilution method
Outline: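 Clinical fluconazole-resistant isolates tested in broth microdilution with the compound alone. The endpoint is MIC80, the lowest concentration giving 80% growth inhibition, in µg/mL.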

Candida albicans [5] = assay: Potentiation of fluconazole-induced antifungal activity against fluconazole-resistant Candida albicans 28A assessed as fluconazole MIC80 after 48 hrs by broth microdilution checkerboard method; outline: as §2
Candida albicans [6] = assay: Antifungal activity against CDR1 and CDR2 efflux pump deficient Candida albicans DSY654 after 48 hrs by broth microdilution method; settings: DSY654, 48 h; outline: as §1

Row | SMILES | MIC80 (Candida albicans [1]) [µg/mL] | MIC80 (Candida albicans [2]) [µg/mL] | fractional inhibitory concentration index (FICI) (Candida albicans [3]) | MIC80 (Candida albicans [4]) [µg/mL] | MIC80 (Candida albicans [5]) [µg/mL] | MIC80 (Candida albicans [6]) [µg/mL]
1 | COc1cc(O)c(-c2cc(-c3ccccc3)nn2-c2ccccc2)c(OC)c1OC | > 128 | > 128 | 2 | > 128 | > 128 | > 128
2 | OCC1OC(c2c(O)ccc(-c3n[nH]cc3-c3ccc(O)cc3)c2O)C(O)C(O)C1O (stereo not given) | > 128 | > 128 | 2 | > 128 | > 128 | 16 (≈ 37.2 µM)
3 | COc1cc(O)c(-c2cc(-c3ccccc3)nn2-c2ccccc2)c(OC)c1 | > 128 | > 128 | 2 | > 128 | > 128 | > 128
4 | CCn1ncc(-c2ccc(OC)cc2)c1-c1ccc(O)cc1O | > 128 | 32 | 0.266 | > 128 | 2 | > 128
5 | COc1ccc(-c2cnn(CCO)c2-c2ccc(O)cc2O)cc1 | > 128 | > 128 | 2 | > 128 | > 128 | > 128
6 | COc1ccc(-n2nc(-c3c(O)cc(OC)c(OC)c3OC)cc2-c2ccccc2)cc1 | > 128 | > 128 | 2 | > 128 | > 128 | > 128
7 | Oc1ccc(-c2cc(-c3c(O)cc(O)cc3O)[nH]n2)cc1 | > 128 | 1 | 0.012 | > 128 | 0.5 | > 128
8 | COc1cc(O)c(-c2cc(-c3ccccc3)[nH]n2)c(OC)c1OC | 64 (≈ 196 µM) | 16 | 0.266 | 64 (≈ 196 µM) | 2 | 2 (≈ 6.13 µM)
9 | Oc1cc(O)c(-c2cc(-c3ccccc3)n[nH]2)c(O)c1 | > 128 | 8 | 0.078 | > 128 | 2 | > 128
10 | Oc1ccc(C2=NCCNC(c3ccccc3)=C2)c(O)c1O | > 128 | > 128 | 2 | > 128 | > 128 | 32 (≈ 108 µM)
11 | Oc1ccc(-c2cnn(-c3ccccc3)c2-c2ccc(O)cc2O)cc1 | > 128 | > 128 | 2 | > 128 | > 128 | > 128
12 | OCCn1cc(-c2ccc(O)cc2)c(-c2ccc(O)cc2O)n1 | > 128 | > 128 | 2 | > 128 | > 128 | > 128
13 | COc1ccc(-c2cc(-c3ccccc3)nn2CCO)c(O)c1OC | > 128 | > 128 | 2 | > 128 | > 128 | > 128
14 | Oc1ccc(-c2cn[nH]c2-c2ccc(O)cc2O)cc1 | > 128 | > 128 | 2 | > 128 | > 128 | > 128
15 | Oc1ccccc1-c1cc(-c2ccccc2)[nH]n1 | 16 (≈ 67.7 µM) | 16 | 0.266 | 64 (≈ 271 µM) | 2 | 8 (≈ 33.9 µM)
16 | CCn1ncc(-c2ccc(O)cc2)c1-c1ccc(O)c(C2OC(CO)C(O)C(O)C2O)c1O (stereo not given) | > 128 | > 128 | 2 | > 128 | > 128 | > 128
17 | Oc1ccccc1C1=NCCNC(c2ccccc2)=C1 | > 128 | > 128 | 2 | > 128 | > 128 | > 128
18 | Oc1ccc(-c2cc(-c3ccccc3)n[nH]2)c(O)c1O | 8 (≈ 29.8 µM) | > 128 | 2 | > 128 | > 128 | 8 (≈ 29.8 µM)
19 | OCCn1ncc(-c2ccc(O)cc2)c1-c1ccc(O)cc1O | > 128 | > 128 | 2 | > 128 | > 128 | > 128
20 | OCCn1nc(-c2ccccc2)cc1-c1ccccc1O | > 128 | > 128 | 2 | > 128 | > 128 | 8 (≈ 28.5 µM)
21 | COc1ccc(-c2cn[nH]c2-c2c(O)cc(O)cc2O)cc1 | > 128 | > 128 | 2 | > 128 | > 128 | > 128
22 | COc1ccc(-c2cc(-c3ccccc3)[nH]n2)c(O)c1OC | > 128 | > 128 | 2 | > 128 | > 128 | > 128
23 | OCCn1ncc(-c2ccc(O)cc2)c1-c1ccc(O)c(C2OC(CO)C(O)C(O)C2O)c1O (stereo not given) | > 128 | > 128 | 2 | > 128 | > 128 | > 128
24 | COc1ccc(C2=CC(c3c(O)cc(OC)cc3OC)=NCCN2)cc1 | > 128 | > 128 | 2 | > 128 | > 128 | 16 (≈ 45.1 µM)
25 | COc1ccc(-n2nc(-c3ccccc3)cc2-c2c(O)cc(OC)c(OC)c2OC)cc1 | > 128 | > 128 | 2 | > 128 | > 128 | 4 (≈ 9.25 µM)
26 | Oc1ccccc1-c1cc(-c2ccccc2)nn1-c1ccccc1 | 128 (≈ 410 µM) | 128 | 1.016 | 128 (≈ 410 µM) | 2 | 8 (≈ 25.6 µM)
27 | COc1cc(O)c(-c2cc(-c3ccccc3)n(-c3ccccc3)n2)c(OC)c1OC | > 128 | > 128 | 2 | > 128 | > 128 | > 128
28 | COc1ccc(-c2cnn(-c3ccccc3)c2-c2ccc(O)cc2O)cc1 | > 128 | 16 | 0.141 | > 128 | 2 | > 128
29 | COc1cc(O)c(-c2cc(-c3ccccc3)n(CCO)n2)c(OC)c1 | > 128 | 32 | 0.266 | > 128 | 2 | 4 (≈ 11.8 µM)
30 | COc1ccc(-c2cn(CCO)nc2-c2ccc(O)cc2O)cc1 | > 128 | > 128 | 2 | > 128 | > 128 | > 128
